Active and inactive are the calls of the source. The calls are words filed in the database; no cut-off is given here.
System: HUVEC
Assay: Effect on total p38 MAPK level in VEGF-stimulated HUVEC pretreated at 10 to 50 umol/L for 30 mins before VEGF addition by Western blot analysis
Format: functional, cell-based
Settings: Homo sapiens
For `COc1cc2ccc(=O)oc2cc1OCC(=O)c1ccc(Br)cc1`, the Activity was “inactive”.

System: HUVEC
Assay: Effect on total src level in VEGF-stimulated HUVEC pretreated at 10 to 50 umol/L for 30 mins before VEGF addition by Western blot analysis
Format: functional, cell-based
Settings: Homo sapiens
In the case of `COc1cc2ccc(=O)oc2cc1OCC(=O)c1ccc(Br)cc1`, the Activity is reported as “inactive”.

System: HUVEC
Assay: Effect on total ERK1/2 level in VEGF-stimulated HUVEC pretreated at 10 to 50 umol/L for 30 mins before VEGF addition by Western blot analysis
Format: functional, cell-based
Settings: Homo sapiens
In the case of `COc1cc2ccc(=O)oc2cc1OCC(=O)c1ccc(Br)cc1`, the Activity is reported as “inactive”.

System: HUVEC
Assay: Effect on total akt level in VEGF-stimulated HUVEC pretreated at 10 to 50 umol/L for 30 mins before VEGF addition by Western blot analysis
Format: functional, cell-based
Settings: Homo sapiens
For `COc1cc2ccc(=O)oc2cc1OCC(=O)c1ccc(Br)cc1`, the Activity was “inactive”.

Target: MAP kinase p38 (Homo sapiens) (UniProt O15264+Q15759+Q16539+P53778)
Assay: Inhibition of VEGF receptor signaling in VEGF-stimulated HUVEC assessed a effect on p38 MAPK phosphorylation pretreated at 10 to 50 umol/L for 30 mins before VEGF addition by Western blot analysis
Format: protein assay
Settings: not given
With `COc1cc2ccc(=O)oc2cc1OCC(=O)c1ccc(Br)cc1` the inhibition was “inactive”.

System: not listed separately
Assay: Inhibition of VEGF receptor signaling in VEGF-stimulated HUVEC assessed a effect on src phosphorylation pretreated at 10 to 50 umol/L for 30 mins before VEGF addition by Western blot analysis
Format: cell-based
Settings: Homo sapiens
With `COc1cc2ccc(=O)oc2cc1OCC(=O)c1ccc(Br)cc1` the inhibition was “inactive”.

System: not listed separately
Assay: Inhibition of VEGF receptor signaling in HUVEC assessed a inhibition of VEGF-induced Akt phosphorylation pretreated at 10 to 50 umol/L for 30 mins before VEGF addition by Western blot analysis
Format: cell-based
Settings: Homo sapiens
With `COc1cc2ccc(=O)oc2cc1OCC(=O)c1ccc(Br)cc1` the inhibition was “Active”.

System: PANC-1
Assay: Inhibition of MMP-2 protein expression in human PANC1 cells at 10 to 50 umol/L after 24 hrs by SDS-PAGE analysis
Format: functional, cell-based
Settings: not given
Method in brief: (§1)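 Gelatin zymography of culture medium from equal numbers of PANC-1 cells exposed to compound for 24 h. Samples run non-reduced and unboiled on 10% polyacrylamide with 1 mg/mL gelatin. Gel washed in 2.5% Triton X-100 buffer, digested 14 h at 37 °C in Tris–HCl/CaCl2/ZnCl2 buffer pH 7.6, then Coomassie-stained. Clear bands imaged.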
For `COc1cc2ccc(=O)oc2cc1OCC(=O)c1ccc(Br)cc1`, the inhibition was “Active”.

System: not listed separately
Assay: Inhibition of VEGF receptor signaling in HUVEC assessed a inhibition of VEGF-induced ERK1/2 phosphorylation pretreated at 10 to 50 umol/L for 30 mins before VEGF addition by Western blot analysis
Format: cell-based
Settings: Homo sapiens
For `COc1cc2ccc(=O)oc2cc1OCC(=O)c1ccc(Br)cc1`, the inhibition was “Active”.

System: PANC-1
Assay: Inhibition of MMP-9 protein expression in human PANC1 cells at 10 to 50 umol/L after 24 hrs by SDS-PAGE analysis
Format: functional, cell-based
Settings: not given
Method in brief: as §1
For `COc1cc2ccc(=O)oc2cc1OCC(=O)c1ccc(Br)cc1`, the inhibition was “Active”.

Species: Gallus gallus
Assay: Antiangiogenic activity in chicken embryo chorioallantoic membrane model assessed as inhibition of new blood vessel formation at 10 nmol/egg after 48 hrs by microscopy
Format: functional, tissue-based
Settings: not given
Method in brief: (§2)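 Fertilized chicken eggs incubated seven days at 37.5 °C, ~55% humidity, and the air sac membrane was detached. Sterile 5 × 5 mm filter paper soaked with DMSO or compound (5 and 10 nmol/egg) was air-dried and placed on the CAM. Eggs were sealed and reincubated. Fat emulsion (20%) was injected into the CAM and vessels photographed. Three independent experiments.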
With `COc1cc2ccc(=O)oc2cc1OCC(=O)c1ccc(Br)cc1` the inhibition was “Active”.

Species: Gallus gallus
Assay: Antiangiogenic activity in chicken embryo chorioallantoic membrane model assessed as inhibition of new blood vessel formation at 5 nmol/egg after 48 hrs by microscopy
Format: functional, tissue-based
Settings: not given
Method in brief: as §2
In the case of `COc1cc2ccc(=O)oc2cc1OCC(=O)c1ccc(Br)cc1`, the inhibition is reported as “Active”.

System: HUVEC
Assay: Antiangiogenic activity against HUVEC assessed as inhibition of VEGF-induced branching and network formation at 25 umol/L after 5 hrs by microscopy
Format: functional, cell-based
Settings: Homo sapiens
Method in brief: (§3)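 Matrigel-coated wells gelled 37 °C 30 min. DMSO or compound (final 25 µmol/L) added for 30 min before plating. After 5 h, enclosed complete tubes counted in five random fields by microscopy. Triplicate experiments, means ± SEM.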
With `COc1cc2ccc(=O)oc2cc1OCC(=O)c1ccc(Br)cc1` the inhibition was “Active”.

System: HUVEC
Assay: Antiangiogenic activity against HUVEC assessed as inhibition of VEGF-induced tube formation at 25 umol/L after 5 hrs by microscopy
Format: functional, cell-based
Settings: Homo sapiens
Method in brief: as §3
For `COc1cc2ccc(=O)oc2cc1OCC(=O)c1ccc(Br)cc1`, the inhibition was “Active”.

System: HUVEC
Assay: Antiangiogenic activity against HUVEC assessed as inhibition of VEGF-induced cell migration at 25 umol/L after 20 hrs by Boyden chamber assay
Format: functional, cell-based
Settings: Homo sapiens
Method in brief: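 Boyden chamber, 8.0 µm membrane. HUVECs at 80% confluence serum-starved 12 h in basal medium and suspended at 1 × 10⁶ cells/mL. Pre-treated 30 min at room temperature with DMSO or compound (final 25 µmol/L). After 20 h cells fixed, stained, and counted in five random fields. Triplicate experiments.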
In the case of `COc1cc2ccc(=O)oc2cc1OCC(=O)c1ccc(Br)cc1`, the inhibition is reported as “Active”.

System: HuT78
Assay: Cytotoxicity against human HUT78 cells after 24 hrs by MTT assay
Format: functional, cell-based
Settings: HuT78, 24 h
`COc1cc2ccc(=O)oc2cc1OCC(=O)c1ccc(Br)cc1` gave an IC50 of 93.7 µM.

System: K562
Assay: Cytotoxicity against human K562 cells after 24 hrs by MTT assay
Format: functional, cell-based
Settings: K562, 24 h
`COc1cc2ccc(=O)oc2cc1OCC(=O)c1ccc(Br)cc1` showed an IC50 of 70 µM.

System: HL-60
Assay: Cytotoxicity against human HL60 cells after 24 hrs by MTT assay
Format: functional, cell-based
Settings: HL-60, 24 h
Work on `COc1cc2ccc(=O)oc2cc1OCC(=O)c1ccc(Br)cc1` yielded an IC50 of 90.4 µM.

System: not listed separately
Assay: Cytotoxicity against human SHG44 cells after 24 hrs by MTT assay
Format: functional, cell-based
Settings: SHG-44, 24 h
With `COc1cc2ccc(=O)oc2cc1OCC(=O)c1ccc(Br)cc1` the IC50 was over 100 µM.

System: A-431
Assay: Cytotoxicity against human A431 cells after 24 hrs by MTT assay
Format: functional, cell-based
Settings: A-431, 24 h
For `COc1cc2ccc(=O)oc2cc1OCC(=O)c1ccc(Br)cc1`, the IC50 was over 100 µM.

System: A549
Assay: Cytotoxicity against human A549 cells after 24 hrs by MTT assay
Format: functional, cell-based
Settings: A549, 24 h
Work on `COc1cc2ccc(=O)oc2cc1OCC(=O)c1ccc(Br)cc1` yielded an IC50 of over 100 µM.

System: MKN-45
Assay: Cytotoxicity against human MKN45 cells after 24 hrs by MTT assay
Format: functional, cell-based
Settings: MKN-45, 24 h
For `COc1cc2ccc(=O)oc2cc1OCC(=O)c1ccc(Br)cc1`, the IC50 was over 100 µM.

System: HCT-116
Assay: Cytotoxicity against human HCT116 cells after 24 hrs by MTT assay
Format: functional, cell-based
Settings: HCT-116, 24 h
Work on `COc1cc2ccc(=O)oc2cc1OCC(=O)c1ccc(Br)cc1` yielded an IC50 of over 100 µM.

System: HepG2
Assay: Cytotoxicity against human HepG2 cells after 24 hrs by MTT assay
Format: functional, cell-based
Settings: HepG2, 24 h
In the case of `COc1cc2ccc(=O)oc2cc1OCC(=O)c1ccc(Br)cc1`, the IC50 is reported as 90.4 µM.

System: MDA-MB-231
Assay: Cytotoxicity against human MDA-MB-231 cells after 24 hrs by MTT assay
Format: functional, cell-based
Settings: MDA-MB-231, 24 h
For `COc1cc2ccc(=O)oc2cc1OCC(=O)c1ccc(Br)cc1`, the IC50 was 47 µM.

System: MDA-MB-435
Assay: Cytotoxicity against human MDA-MB-435 cells after 24 hrs by MTT assay
Format: functional, cell-based
Settings: MDA-MB-435, 24 h
`COc1cc2ccc(=O)oc2cc1OCC(=O)c1ccc(Br)cc1` gave an IC50 of over 100 µM.

System: BXPC-3
Assay: Cytotoxicity against human BxPC3 cells after 24 hrs by MTT assay
Format: functional, cell-based
Settings: BXPC-3, 24 h
`COc1cc2ccc(=O)oc2cc1OCC(=O)c1ccc(Br)cc1` gave an IC50 of over 100 µM.

System: PANC-1
Assay: Cytotoxicity against human PANC1 cells after 24 hrs by MTT assay
Format: functional, cell-based
Settings: PANC-1, 24 h
`COc1cc2ccc(=O)oc2cc1OCC(=O)c1ccc(Br)cc1` showed an IC50 of 63.7 µM.

System: PBMC
Assay: Cytotoxicity against human PBMC after 24 hrs by MTT assay
Format: cell-based
Settings: not given
With `COc1cc2ccc(=O)oc2cc1OCC(=O)c1ccc(Br)cc1` the IC50 was over 100 µM.

System: HUVEC
Assay: Antiproliferative activity against HUVEC assessed as growth inhibition rate after 24 hrs by MTT assay
Format: functional, cell-based
Settings: Homo sapiens
Method in brief: (§4)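 HUVECs (passages 3–5, primary cord isolates) seeded at 1 × 10⁴ cells/well. Medium replaced with M199 containing 1% FBS plus compound. Viability read by MTT after 24 h. Percent inhibition was calculated from A570 minus A630 of treated versus control wells, and IC50 determined. Triplicate experiments, means ± SEM.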
Work on `COc1cc2ccc(=O)oc2cc1OCC(=O)c1ccc(Br)cc1` yielded an IC50 of 16.8 µM.

System: HUVEC
Assay: Antiproliferative activity against HUVEC assessed as growth inhibition rate at 100 uM after 24 hrs by MTT assay
Format: functional
Settings: Homo sapiens, read-out: GI
Method in brief: as §4
In the case of `COc1cc2ccc(=O)oc2cc1OCC(=O)c1ccc(Br)cc1`, the inhibition of growth at 100 µM is reported as 97.5%.

System: HUVEC
Assay: Antiproliferative activity against HUVEC assessed as growth inhibition rate at 10 uM after 24 hrs by MTT assay
Format: functional
Settings: Homo sapiens, read-out: GI
Method in brief: as §4
With `COc1cc2ccc(=O)oc2cc1OCC(=O)c1ccc(Br)cc1` the inhibition of growth at 10 µM was 13.2%.

System: HUVEC
Assay: Antiangiogenic activity against HUVEC assessed as inhibition of VEGF-induced migration at 25 umol/L after 20 hrs by microscopy
Settings: Homo sapiens
With `COc1cc2ccc(=O)oc2cc1OCC(=O)c1ccc(Br)cc1` the inhibition was “Active”.
